Assay results collected from several papers.
Protocols differ between the studies behind these lines.
Effect on: enzyme activity
Mode: inhibitor
CDK2 with cyclin A: Cyclin-dependent kinase 2, with cyclin A (CDK2, Homo sapiens, UniProt P24941)
CDK2: Cyclin-dependent kinase 2 (CDK2, Homo sapiens, UniProt P24941)

`COc1cc2ncnc(Nc3ccc(Oc4ccccc4)cc3C)c2cc1OC` has an inhibition of -14% (CDK2 with cyclin A; 1 µM).
The inhibition of `CN(C)C1CCN(CC#Cc2nn(C3CCCC3)c3nc(NCc4ccccc4)ncc23)C1` (stereo not drawn) is reported as 7% (CDK2 with cyclin A; FRET; 0.1 µM).
`Cn1cnc(Br)c1C1=CN(c2ncnc3[nH]cnc23)CCS1` has an inhibition of 50.8% (CDK2; radiometric; 2 µM).
`CSc1nc(C)c(-c2ccnc(Nc3ccc(N4CCOCC4)cc3)c2)[nH]1` has an inhibition of 66.4% (CDK2; 10 µM).
With `Cn1cncc1C1=CN(c2ncnc3[nH]cnc23)CCS1` the inhibition was 49.1% (CDK2; radiometric; 2 µM).
`C=CC(=O)Nc1cc(Nc2nccc(Nc3cc(Cl)c(F)cc3C(C)(C)O)n2)c(OC)cc1N1CC[C@@H](N(C)C)C1` has an inhibition of -13% (CDK2 with cyclin A; 1 µM).
The inhibition of `CNC(=O)c1ccccc1Nc1cc(Nc2ccc(N3CCOCC3)cc2OC)ncc1C(F)(F)F` is reported as greater than 50% (CDK2; 1 µM).
`COc1cc(-c2cc(-c3ccc(N4CCNCC4)cc3)cnc2N)cc(OC)c1OC` gave an inhibition of 1% (CDK2 with cyclin A; 0.1 µM).
The inhibition of `CC/C(=N\NC(=O)NCc1cccc(O)c1)c1ccc(O)c(C)c1O` is reported as 0.5% (Cyclin-dependent kinase 2, with cyclin A2 (CDK2, Homo sapiens, UniProt P24941); 0.1 µM).
The inhibition of `CS(=O)(=O)Nc1cccc(-c2csc(NC(=O)CSc3nc4nccnc4c(=O)n3CCc3ccccc3)n2)c1` is reported as 8% (Cyclin-dependent kinase 2, with cyclin O (CDK2, Homo sapiens, UniProt P24941); 10 µM).
`CCCS(=O)(=O)Nc1ccc(F)c(C(=O)c2c[nH]c3ncc(-c4ccc(Cl)cc4)cc23)c1F` gave an inhibition of less than 10% (Cyclin-dependent kinase 2, with cyclin E (CDK2, Homo sapiens, UniProt P24941); 1 µM).
The inhibition of `CN1CC(Oc2cnc(C#N)cc2-c2ccn3nc(NC(=O)C4CC4)cc3c2)C1` is reported as 0% (CDK2 with cyclin A; 1 µM).
